The values that follow come from ChEMBL document CHEMBL4028873, “The Discovery of a Dual TTK Protein Kinase/CDC2-Like Kinase (CLK2) Inhibitor for the Treatment of Triple Negative Breast Cancer Initiated from a Phenotypic Screen” (J Med Chem, 2017).

The source made the active and inactive calls. No cut-off for these calls is given here.

As usually defined, the IC50 is the concentration that gives 50% inhibition. The MRT is the average time that molecules of a dose stay in the body. The inhibition is the share of the control response that was lost under treatment. Low values mean a weak effect, high ones a strong effect.

The nature of data set [1]: Volume of distribution at steady state in rat at 2 mg/kg, iv. It counts as ADME, organism-based. As to conditions: in vivo, read-out: Vdss.
The target in data set [2] is T1, Dual specificity tyrosine-phosphorylation-regulated kinase 1B (Homo sapiens, UniProt Q9Y463). Kind of data set: Inhibition of full length human recombinant GST-tagged DYRK1B expressed in baculovirus by Z'-LYTE assay.
Target sequence in this assay (Q9Y463 whole entry): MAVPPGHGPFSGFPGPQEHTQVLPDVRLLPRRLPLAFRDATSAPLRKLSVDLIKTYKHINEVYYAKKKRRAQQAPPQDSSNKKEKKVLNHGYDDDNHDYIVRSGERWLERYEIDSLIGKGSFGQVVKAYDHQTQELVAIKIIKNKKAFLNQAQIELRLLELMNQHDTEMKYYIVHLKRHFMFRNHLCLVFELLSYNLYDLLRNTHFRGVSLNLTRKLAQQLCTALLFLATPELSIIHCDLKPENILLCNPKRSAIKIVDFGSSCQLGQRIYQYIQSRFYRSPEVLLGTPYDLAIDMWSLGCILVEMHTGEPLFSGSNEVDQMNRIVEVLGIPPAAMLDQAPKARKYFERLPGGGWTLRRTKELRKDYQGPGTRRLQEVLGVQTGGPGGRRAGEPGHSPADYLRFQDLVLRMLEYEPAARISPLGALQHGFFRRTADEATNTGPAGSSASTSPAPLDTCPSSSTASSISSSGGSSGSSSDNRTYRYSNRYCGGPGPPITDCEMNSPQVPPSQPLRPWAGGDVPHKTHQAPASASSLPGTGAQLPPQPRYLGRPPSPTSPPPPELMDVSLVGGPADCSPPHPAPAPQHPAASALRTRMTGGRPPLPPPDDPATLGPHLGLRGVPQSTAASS
In data set [3] the target is T2, Phosphatidylinositol 5-phosphate 4-kinase type-2 gamma (Homo sapiens, UniProt Q8TBX8).
T2 sequence (Q8TBX8 whole entry): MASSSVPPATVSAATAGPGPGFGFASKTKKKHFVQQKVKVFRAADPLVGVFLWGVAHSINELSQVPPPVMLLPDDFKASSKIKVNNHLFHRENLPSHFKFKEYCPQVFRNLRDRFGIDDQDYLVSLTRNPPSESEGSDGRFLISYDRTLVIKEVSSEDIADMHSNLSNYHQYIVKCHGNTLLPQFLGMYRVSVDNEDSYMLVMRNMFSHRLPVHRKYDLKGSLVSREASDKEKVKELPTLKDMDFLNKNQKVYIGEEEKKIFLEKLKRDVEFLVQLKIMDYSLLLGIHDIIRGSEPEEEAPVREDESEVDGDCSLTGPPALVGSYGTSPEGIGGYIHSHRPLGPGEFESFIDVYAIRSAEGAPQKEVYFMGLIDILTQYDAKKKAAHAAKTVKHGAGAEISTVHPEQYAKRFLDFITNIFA
Kind of data set: Inhibition of PIP4K2C in human HCT116 cell lysate after 1 hr by LC-MS/MS analysis relative to control.

Data set [4] has as its target Phosphorylase b kinase gamma catalytic chain, skeletal muscle/heart isoform (Homo sapiens, UniProt Q16816). Kind of data set: Binding affinity to PHKG1 in human HCT116 cells at 3 uM after 1 hr by LC-MS/MS analysis relative to control. It counts as cell-based. The method, boiled down:
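ActivX KiNative cellular kinase profiling. HCT-116 cells were grown in RPMI-1640 with 10% FBS and exposed to compound at 3 μM for 1 h, with DMSO-only controls. Cells were then washed with ice-cold PBS, scraped, pelleted and stored at −80 °C. Kinase binding was reported as percent occupancy relative to the untreated controls.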

The next data set relates to MDA-MB-231. Kind of data set: Antiproliferative activity against human MDA-MB-231 cells after 3 days by CellTiter-Glo assay. It counts as functional, cell-based. The method, boiled down: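 Cell lines kept in vendor-recommended growth media; 3-day compound exposure, then CellTiter-Glo luminescence read. Percent inhibition per concentration normalized to DMSO control, triplicate wells.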
In general terms: ATP-based viability assays read luminescence as a measure of living cells.

In another data set the test system is CAL-51. Kind of data set: Antiproliferative activity against human CAL51 cells assessed as reduction in cell viability incubated for 12 to 72 hrs followed by compound washout measured after 72 hrs by Cell-Titer Glo assay. It counts as functional, cell-based. The method, boiled down: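 Cal-51 seeded at 3000 cells/well, dosed next day (0.2% DMSO final), triplicate wells; exposure at 37 °C, 5% CO2 for 6, 12, 24, 48 or 72 h, then three medium washes and culture in fresh medium up to 72 h post treatment; viability read by CellTiter-Glo luminescence.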

In another data set the test system is Mus musculus. Kind of data set: Toxicity in SCID mouse xenografted with human CAL51 cells assessed as loss in body weight at 10 mg/kg, iv administered every 3 days for 16 days relative to control. It counts as organism-based. As to conditions: in vivo. In general terms: In xenograft studies the graft and the host belong to different species.
A short description of data set [5]: MRT in SCID mouse at 5 mg/kg, iv. It counts as ADME, organism-based. Particulars: in vivo.
For data set [6], the target named is T3, Dual specificity tyrosine-phosphorylation-regulated kinase 3 (Homo sapiens) (UniProt O43781).
T3 sequence (whole entry): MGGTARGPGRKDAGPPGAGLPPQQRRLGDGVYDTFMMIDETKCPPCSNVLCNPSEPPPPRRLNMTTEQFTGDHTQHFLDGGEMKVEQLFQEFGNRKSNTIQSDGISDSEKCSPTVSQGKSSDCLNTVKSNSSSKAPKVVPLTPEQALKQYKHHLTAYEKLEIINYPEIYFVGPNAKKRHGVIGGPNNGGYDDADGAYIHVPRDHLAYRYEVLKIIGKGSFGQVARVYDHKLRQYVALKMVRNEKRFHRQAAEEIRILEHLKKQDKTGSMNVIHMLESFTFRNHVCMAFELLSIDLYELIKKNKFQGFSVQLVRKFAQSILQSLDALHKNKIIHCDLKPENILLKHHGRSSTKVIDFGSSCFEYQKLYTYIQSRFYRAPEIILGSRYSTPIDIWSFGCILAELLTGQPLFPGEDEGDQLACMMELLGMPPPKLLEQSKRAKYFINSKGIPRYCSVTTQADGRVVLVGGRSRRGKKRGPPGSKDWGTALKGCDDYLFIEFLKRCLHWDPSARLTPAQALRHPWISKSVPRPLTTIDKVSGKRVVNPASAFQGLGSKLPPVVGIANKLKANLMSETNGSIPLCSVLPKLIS
As to conditions: 3 uM.

Data set [7] addresses T1, Dual specificity tyrosine-phosphorylation-regulated kinase 1B. As to conditions: 3 uM.
Target sequence in this assay (Q9Y463 whole entry, looked up): as the sequence (Q9Y463 whole entry) above
Data set [8] has as its target Dual specificity protein kinase CLK1 (Homo sapiens) (UniProt P49759). Particulars: 3 uM.

Phosphorylase b kinase gamma catalytic chain, skeletal muscle/heart isoform, sequence (Q16816 whole entry, looked up, canonical isoform): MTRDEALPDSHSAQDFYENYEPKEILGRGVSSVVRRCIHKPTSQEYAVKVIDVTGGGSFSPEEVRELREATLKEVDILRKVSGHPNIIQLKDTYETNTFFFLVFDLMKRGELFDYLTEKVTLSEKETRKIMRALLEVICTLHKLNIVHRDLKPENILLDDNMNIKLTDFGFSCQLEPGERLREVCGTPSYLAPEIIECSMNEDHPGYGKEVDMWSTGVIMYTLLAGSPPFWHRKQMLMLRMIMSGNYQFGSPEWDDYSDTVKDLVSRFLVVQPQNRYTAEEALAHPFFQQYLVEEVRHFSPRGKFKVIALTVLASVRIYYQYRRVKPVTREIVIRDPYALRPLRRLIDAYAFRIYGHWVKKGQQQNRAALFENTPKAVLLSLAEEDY
Dual specificity protein kinase CLK1 (Homo sapiens), sequence (P49759 whole entry, looked up): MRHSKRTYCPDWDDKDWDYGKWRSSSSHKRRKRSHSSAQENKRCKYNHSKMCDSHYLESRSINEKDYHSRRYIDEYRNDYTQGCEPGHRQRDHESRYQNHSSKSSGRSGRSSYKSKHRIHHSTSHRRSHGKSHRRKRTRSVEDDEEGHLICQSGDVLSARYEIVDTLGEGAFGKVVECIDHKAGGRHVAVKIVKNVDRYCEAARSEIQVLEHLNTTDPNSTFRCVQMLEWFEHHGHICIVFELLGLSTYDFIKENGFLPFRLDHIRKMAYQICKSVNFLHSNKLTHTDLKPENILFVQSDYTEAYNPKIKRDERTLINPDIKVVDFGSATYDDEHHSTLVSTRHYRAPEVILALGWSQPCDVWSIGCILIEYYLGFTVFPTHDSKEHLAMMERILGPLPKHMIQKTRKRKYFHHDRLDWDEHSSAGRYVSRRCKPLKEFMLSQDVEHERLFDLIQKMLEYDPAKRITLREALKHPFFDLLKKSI

For `CNC(=O)c1ccc(Nc2nc(OC3CCCC3)c3c(-c4ccc5nc(C)oc5c4)c[nH]c3n2)c(OC)c1`, the Vd in [1] came out at 2.3 L/kg. In addition, the IC50 in data set [2] was found to be 157 nM; in data set [3], 1300 nM. The Activity is 26% in data set [4] and 5% in the data set on Mus musculus. Further, the result in the data set with MDA-MB-231 and with CAL-51 was Active. The MRT in data set [5] was 5.2 h. Besides, the inhibition in [6], in data set [7] and in data set [8] was above 80% in each case.
